The subject of series [1] is Mus musculus. The experiment in a line: Reduction in morphine dependence expression in CD1 mouse assessed as decrease in frequency of jumping at 0.05 mg/kg, ip bid administered 15 mins before last morphine dosing […]. The series is classed as functional. The arrangement: scale not given: the % may be the effect or the level left. The following applies: route intraperitoneal. The gist of the method: (§1)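 In male CD-1 mice, morphine 10 mg/kg sc was given twice daily at 12 h intervals for 6 days, with test agent 0.05 mg/kg ip 15 min before each morphine dose. Jumping was counted, and somatic signs were scored as the sum of rearing, forepaw tremor and teeth chatter. Blind observers; mean ± SEM.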
(In general: Thermal pain tests record how soon the animal reacts.)

Series [2] deals with Mus musculus. The experiment in a line: Reduction in morphine dependence expression in CD1 mouse assessed as decrease in expression of naloxone-precipitated withdrawal syndrome at 0.05 mg/kg, ip bid administered 15 mins before last morphine dosing […]. The class given is functional, organism-based. The arrangement: dose 0.05 mg/kg. In a few lines:
as §1

Series [3] has as its target T1, Alpha-2B adrenergic receptor (Homo sapiens) (UniProt P18089).
T1 sequence (whole entry): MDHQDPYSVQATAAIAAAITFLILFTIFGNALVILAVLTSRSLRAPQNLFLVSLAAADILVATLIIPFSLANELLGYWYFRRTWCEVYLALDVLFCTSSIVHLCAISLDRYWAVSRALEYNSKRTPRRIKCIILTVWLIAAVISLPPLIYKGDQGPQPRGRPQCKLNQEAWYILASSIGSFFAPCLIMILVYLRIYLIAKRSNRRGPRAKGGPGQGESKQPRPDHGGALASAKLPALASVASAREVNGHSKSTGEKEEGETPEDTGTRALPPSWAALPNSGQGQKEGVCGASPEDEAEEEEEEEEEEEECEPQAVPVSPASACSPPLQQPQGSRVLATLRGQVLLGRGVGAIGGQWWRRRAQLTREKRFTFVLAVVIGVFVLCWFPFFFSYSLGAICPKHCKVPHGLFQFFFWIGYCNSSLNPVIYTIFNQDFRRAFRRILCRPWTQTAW
The conditions noted are these: CHO.

Series [4] deals with Mus musculus. The experiment in a line: Reduction in morphine tolerance acquisition in CD1 mouse assessed as morphine analgesic effect incidence at 0.05 mg/kg, ip administered as single dose 15 mins before last morphine dosing on test day post morphine challenge by radiant heat tail flick test. The series is classed as functional. The arrangement: scale not given: the % may be the effect or the level left. In a few lines: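 Tolerance was induced in male CD-1 mice with morphine 10 mg/kg sc twice daily at 12 h intervals for 5 days. On day 5, test agent 0.05 mg/kg ip was given once, 15 min before the last morphine injection. Tail-flick antinociception was read 30 min after that injection and expressed as %MPE, with day 1 vs day 5 compared.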

Series [5] has as its system Mus musculus. The experiment in a line: Reduction in morphine tolerance acquisition in CD1 mouse assessed as morphine analgesic effect incidence at 0.05 mg/kg, ip bid administered 15 mins before last morphine dosing by radiant heat tail flick test. The series is classed as functional, organism-based. The arrangement: dose 0.05 mg/kg.
The test system of series [6] is Mus musculus. The experiment in a line: Reduction in morphine dependence expression in CD1 mouse assessed as decrease in somatic signs at 0.05 mg/kg, ip bid administered 15 mins before last morphine dosing […]. The class given is functional. Set-up: scale not given: the % may be the effect or the level left. The following applies: route intraperitoneal. The gist of the method:
as §1

Series [7] has as its target T2, Alpha-2C adrenergic receptor (Homo sapiens) (UniProt P18825).
T2 sequence (whole entry): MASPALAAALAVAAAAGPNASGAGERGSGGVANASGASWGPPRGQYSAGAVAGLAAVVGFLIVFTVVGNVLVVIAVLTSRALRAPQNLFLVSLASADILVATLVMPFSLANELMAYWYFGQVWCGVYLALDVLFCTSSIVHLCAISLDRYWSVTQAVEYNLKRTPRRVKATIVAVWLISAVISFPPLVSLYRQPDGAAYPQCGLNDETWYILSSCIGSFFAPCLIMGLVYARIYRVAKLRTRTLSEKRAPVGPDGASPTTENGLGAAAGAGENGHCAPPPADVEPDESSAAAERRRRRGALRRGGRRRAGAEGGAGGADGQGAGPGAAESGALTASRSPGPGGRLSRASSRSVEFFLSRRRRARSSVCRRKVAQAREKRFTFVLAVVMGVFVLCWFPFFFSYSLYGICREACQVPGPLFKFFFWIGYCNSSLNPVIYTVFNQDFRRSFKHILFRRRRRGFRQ
The experiment in a line: Agonist activity at human Alpha-2C adrenoceptor expressed in CHO cells assessed as induction of extracellular acidification by microphysiometry relative to (-)noradrenaline. The series is classed as functional, cell-based. The gist of the method: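 Cytosensor microphysiometry on CHO cells stably expressing one human α2-AR subtype, seeded at 3 × 10⁵ cells/cup and grown 24 h at 37 °C. Cells were perfused with bicarbonate-free DMEM and exposed to agonist for 4 min, with 30 min washes between exposures. The read-out is the change in acidification rate: peak after agonist minus the mean of three prior readings. […] Mean ± SEM, 3–6 experiments.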

Series [8] concerns the target T3, Alpha-2A adrenergic receptor (Homo sapiens) (UniProt P08913).
T3 sequence (whole entry): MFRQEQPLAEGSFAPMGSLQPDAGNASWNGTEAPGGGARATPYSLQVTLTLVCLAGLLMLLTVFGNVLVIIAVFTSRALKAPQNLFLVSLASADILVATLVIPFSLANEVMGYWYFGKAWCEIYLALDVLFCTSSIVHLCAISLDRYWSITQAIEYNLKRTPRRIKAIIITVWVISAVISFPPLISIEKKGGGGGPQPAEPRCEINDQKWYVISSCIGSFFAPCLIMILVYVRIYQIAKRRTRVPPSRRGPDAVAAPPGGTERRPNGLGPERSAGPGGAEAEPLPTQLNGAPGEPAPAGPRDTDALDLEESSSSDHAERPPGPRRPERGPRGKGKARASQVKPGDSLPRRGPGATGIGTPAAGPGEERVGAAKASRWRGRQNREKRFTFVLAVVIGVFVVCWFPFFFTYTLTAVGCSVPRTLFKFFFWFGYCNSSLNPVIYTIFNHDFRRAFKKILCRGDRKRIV
The experiment in a line: Antagonist activity at human alpha2A adrenoceptor expressed in CHO cells assessed as effect on agonist-induced extracellular acidification by microphysiometry. The class given is functional, cell-based. The gist of the method: (§2)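 CHO cells stably expressing one human α2-AR subtype were run on the Cytosensor microphysiometer with bicarbonate-free DMEM perfusion. […] Kb = M/(concentration ratio − 1), where the ratio is EC50 with antagonist over EC50 without. Reported as pKb, mean ± SEM of 3–6 experiments.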

Series [9] deals with T1, Alpha-2B adrenergic receptor (Homo sapiens). The experiment in a line: Antagonist activity at human alpha2B adrenoceptor expressed in CHO cells assessed as effect on agonist-induced extracellular acidification by microphysiometry. The class given is functional, cell-based. In a few lines: as §2
The target in series [10] is T2, Alpha-2C adrenergic receptor (Homo sapiens). The experiment in a line: Antagonist activity at human Alpha-2C adrenoceptor expressed in CHO cells assessed as effect on agonist-induced extracellular acidification by microphysiometry. The series is classed as functional, cell-based. The gist of the method: as §2
Series [11] deals with Mus musculus. The experiment in a line: Toxicity in CD1 mouse assessed as effect on sleep duration at 0.05 mg/kg, ip by pentobarbital sodium induced sleep time assay. The series is classed as organism-based. The arrangement: dose 0.05 mg/kg, route intraperitoneal. The following applies: in vivo. In a few lines: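 Male CD-1 mice (n = 10 per group) were given test agent 0.05 mg/kg or vehicle, then sodium pentobarbital 50 mg/kg ip 15 min later. Sleep duration, the time from loss to regain of the righting reflex, was recorded in seconds. Mean ± SEM.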

Series [12] concerns Mus musculus. The experiment in a line: Enhancement of morphine-induced analgesic effect in CD1 mouse at 0.05 mg/kg, ip administered 15 mins before morphine dosing measured 30 to 240 mins post morphine challenge by radiant heat tail flick test. The series is classed as functional, organism-based. Set-up: dose 0.05 mg/kg. In a few lines: (§3)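 Male CD-1 mice (25–35 g) received test agent 0.05 mg/kg ip or vehicle 15 min before morphine 5 mg/kg sc. Radiant-heat tail-flick to the lower third of the tail; baseline latency (2–3 s) is the mean of two trials. Latencies were read at 30, 60, 90, 120 and 240 min and expressed as %MPE. 7–8 mice per group, mean ± SEM.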

Series [13] deals with T4, Alpha-2B adrenergic receptor (Homo sapiens, UniProt P18089).
T4 sequence (P18089 whole entry): T1 sequence (whole entry)
The experiment in a line: Displacement of [3H]RX821002 from human alpha2B adrenoceptor expressed in CHO cells. The series is classed as cell-based. The gist of the method:
(§4)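 Buffer was Tris-Mg (50 mM Tris-HCl, 0.5 mM MgCl2, pH 7.5), competitor 10^-9 to 10^-4 M, 30 min at room temperature. Bound ligand was filtered and counted. Ki by nonlinear one- or two-site fit, reported as pKi.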
(In a radioligand displacement assay an active substance lowers the binding of a labelled ligand.)

Series [14] deals with Mus musculus. The experiment in a line: Analgesic effect in CD1 mouse at 0.05 mg/kg, ip by radiant heat tail flick test. The class given is functional, organism-based. Set-up: dose 0.05 mg/kg. In a few lines: as §3
The target of series [15] is T5, Alpha-2C adrenergic receptor (Homo sapiens, UniProt P18825).
T5 sequence (P18825 whole entry): T2 sequence (whole entry)
The experiment in a line: Agonist activity at human Alpha-2C adrenoceptor expressed in CHO cells assessed as induction of extracellular acidification by microphysiometry. The series is classed as functional, cell-based. The gist of the method: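 Cytosensor microphysiometry on CHO cells stably expressing one human α2-AR subtype, seeded at 3 × 10⁵ cells/cup and grown 24 h at 37 °C. Cells were perfused with bicarbonate-free DMEM and exposed to agonist for 4 min, with 30 min washes between exposures. The read-out is the change in acidification rate: peak after agonist minus the mean of three prior readings. Mean ± SEM, 3–6 experiments.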

Series [16] concerns Mus musculus. The experiment in a line: Enhancement of morphine-induced analgesic effect in CD1 mouse at 0.05 mg/kg, ip administered 15 mins before morphine dosing measured 30 to 240 mins post morphine challenge in presence of Alpha-2C adrenergic receptor antagonist yohimbine by radiant heat tail flick test. The series is classed as functional, organism-based. Set-up: dose 0.05 mg/kg. In a few lines: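 Male CD-1 mice got yohimbine 1.250 mg/kg ip 15 min before test agent (0.05 mg/kg ip). Test agent was given 15 min before morphine 5 mg/kg sc. Radiant-heat tail-flick latency was read 30–240 min after morphine and expressed as %MPE.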

Series [17] has as its target T5, Alpha-2C adrenergic receptor. The experiment in a line: Displacement of [3H]RX821002 from human Alpha-2C adrenoceptor expressed in CHO cells. The series is classed as cell-based. The gist of the method: as §4
Series [18] concerns Mus musculus. The experiment in a line: Reduction in morphine dependence expression in CD1 mouse assessed as decrease in expression of naloxone-precipitated withdrawal syndrome at 0.05 mg/kg, ip administered as single dose […] on test day post morphine challenge […]. The series is classed as functional, organism-based. The arrangement: dose 0.05 mg/kg.

In series [19] the target is T4, Alpha-2B adrenergic receptor. The experiment in a line: Agonist activity at human alpha2B adrenoceptor expressed in CHO cells assessed as induction of extracellular acidification by microphysiometry.

The text below walks through data of ChEMBL document CHEMBL1275329, “Fruitful adrenergic α(2C)-agonism/α(2A)-antagonism combination to prevent and contrast morphine tolerance and dependence” (J Med Chem, 2010).

The structures appear in SMILES notation. Active and inactive are the calls of the source. No cut-off for these calls is given here.

What is called pKb is the Kb on a negative log10 scale, so that one unit is a factor of ten. Consider `C=CCc1ccccc1OC(C)C1=NCCN1` (racemic) [ALLYPHENYLINE], for which the Activity in the series with Mus musculus [1] worked out at 80%; in the series on Mus musculus [4] (route intraperitoneal) it was 22%; in the series with Mus musculus [6], 40%. The result in the series with Mus musculus [2] and in the series with Mus musculus [5] was Active. Further, the pEC50 result in series [3] is “inactive”. Further, the Intrinsic activity in series [7] was found to be 0.9. Besides, the pKb in series [8] turned out to be 7.4.

With `CC(Oc1ccccc1)C1=NCCN1` (racemic), the figures for the negative-log Kb (pKb) in series [9], in series [10] and in series [8] were 6.2, 6.85 and 7.01, respectively.

For orientation: Ki means the dissociation constant of the complex between target and ligand, obtained from inhibition or displacement. One may read the EC50 as the concentration that produces a half-maximal response. Consider `C=CCc1ccccc1O[C@H](C)C1=NCCN1`, for which the Activity entry in the series on Mus musculus [11] is recorded as “Non-toxic”. Also, the result with Mus musculus [2], in the series on Mus musculus [12], in the series on Mus musculus [5] and in the series on Mus musculus [18] was Active. For the same compound, the pEC50 result in series [3] was “inactive”. Moreover, the outcome with Mus musculus [4], with Mus musculus [14] and in the series on Mus musculus [16] was inactive. In addition, the values for the Ki in series [13] and in [17] were 562 nM and 178 nM, respectively. Besides, the Intrinsic activity in series [7] was 0.5. Moreover, the concentration giving a half-maximal response (EC50) in series [15] was 186 nM. In addition, in series [8], the pKb stood at 7.4.

As for `C=CCc1ccccc1O[C@@H](C)C1=NCCN1`, the Activity entry is “Non-toxic” in the series on Mus musculus [11] and 22% with Mus musculus [4] (route intraperitoneal). The outcome with Mus musculus [2], with Mus musculus [12], in the series with Mus musculus [5] and in the series with Mus musculus [18] was Active. The inhibition constant Ki in [13] was 398 nM; in [17], 70.8 nM. The outcome in the series on Mus musculus [14] and with Mus musculus [16] was inactive. Besides, the figures for the EC50 in [19] and in series [15] were 1000 nM and 25.1 nM, respectively. In addition, the Intrinsic activity in series [7] was found to be 0.9. In addition, in series [8], the negative-log Kb (pKb) turned out to be 7.8.
